Measured values from PubChem BioAssay AID2307 (NMMLSC, 2010).

Target: Regulator of G-protein signaling 8 (Homo sapiens) (UniProt P57771)
Test: small molecules altering RGS8 binding of Galphao – biochemical, multiplex bead flow cytometry, SAR compounds, SAR follow-up (AID 2307)
Settings: bead-based flow cytometry, AF488-Galphao binding to RGS8
Method in brief: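 Assay system – streptavidin bead-bound biotinylated RGS8 · Probe or stimulus – 7 nM activated AF488-Galphao · Timing – Bead–Galphao binding for 30–90 min at room temperature · Detection – flow cytometry, 530 nm bead fluorescence · Read-out – percent binding vs DMSO and RGS-free beads, four-parameter EC50, Ki from EC50 · Control set – DMSO wells as high, RGS-free blank beads as low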

Regulator of G-protein signaling 8 (Homo sapiens), sequence (P57771 whole entry, looked up): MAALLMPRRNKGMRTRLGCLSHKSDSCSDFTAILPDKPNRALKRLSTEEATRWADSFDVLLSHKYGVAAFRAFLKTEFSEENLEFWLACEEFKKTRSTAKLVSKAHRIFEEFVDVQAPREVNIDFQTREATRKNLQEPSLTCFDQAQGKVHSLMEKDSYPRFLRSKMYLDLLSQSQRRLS

Row | EC50 [nM] | Compound
1 | 29 | NS(=O)(=O)c1ccc(N/N=C/c2ccc(O)c(O)c2O)c([N+](=O)[O-])c1

Same assay, conditions: bead-based flow cytometry, AF488-Galphao binding to RGS8; measured here: Ki calculated from EC50

Row | Compound | Ki [nM]
2 | CCOC(=O)c1sc(NC(=O)CSc2nnc(Cc3ccccc3)o2)c(C#N)c1C | 150
3 | COC(=O)CCC(=O)Nc1sc(C)c(C)c1C(N)=O | 700
4 | O=C(Cc1csc(N2CCOCC2)n1)N/N=C/c1ccc(O)c(O)c1O | 320
5 | O=C(NCCCN1CCOCC1)c1sc2cc([N+](=O)[O-])ccc2c1Cl | 470
6 | Cc1cccc(N2CCN(C(=O)COc3nsc4nc(C)cc(C)c34)CC2C)c1 (stereo not given) | 2640
7 | CCN=c1scc(C)n1/N=C/c1ccc(O)c(O)c1O | 470
8 | CN1CCN(C2=C(Cl)C(=O)C(c3cnc(N4CCCCC4)s3)=C(Cl)C2=O)CC1 | 20
9 | Cc1[nH]n(-c2ccccc2)c(=S)c1C=NCCCN=Cc1c(C)[nH]n(-c2ccccc2)c1=S | 430
10 | CC(NC(=O)c1sc2cc([N+](=O)[O-])ccc2c1Cl)C(C)(C)C (stereo not given) | 170
11 | CN=c1scc(C)n1/N=C/c1ccc(O)c(O)c1O | 260
12 | Cc1cccc(N2CCN(C(=O)Cn3sc4nc(C)cc(C)c4c3=O)CC2C)c1 (stereo not given) | 460
13 | Nc1c(C(=O)NCC2CCCO2)sc2nc3c(c(-c4ccco4)c12)CC/C3=C/c1ccco1 (stereo not given) | 400
14 | O=C1C(Cl)=C(N2CCCCC2)C(=O)C(Cl)=C1c1cnc(N2CCCCC2)s1 | 60
15 | CC(=O)OCCCNc1cc(Sc2nc3ccccc3s2)c2nonc2c1[N+](=O)[O-] | 70
16 | Cc1cc(Cl)ccc1N=c1ssnc1Cl | 110

Other lines, results leading:

Row | Ki [nM] | Compound
17 | 20 | NS(=O)(=O)c1ccc(N/N=C/c2ccc(O)c(O)c2O)c([N+](=O)[O-])c1
18 | 3590 | CCC(=O)NC(c1ccc(C)cc1)c1cc([N+](=O)[O-])c2cccnc2c1O (stereo not given)
19 | 20 | O=c1c2ccccc2sn1-c1ccc(S(=O)(=O)N2CCCC2)cc1
20 | 100 | O=C(COc1ccccc1C(=O)N/N=C/c1ccc(O)c(O)c1)N/N=C/c1ccc(O)c(O)c1
21 | 340 | CCN(CC)S(=O)(=O)c1cccc(C(=O)N/N=C/c2ccc(O)c(O)c2O)c1
22 | 180 | Cc1[nH]n(-c2ccccc2)c(=S)c1C=Nc1cccc([N+](=O)[O-])c1
23 | 150 | COc1ccc(C2=CC(=O)C=CC2=O)cc1
24 | 580 | CC1(C)OC(=O)C(=Cc2ccc(-c3ccc(S(N)(=O)=O)cc3)o2)C(=O)O1
25 | 2590 | CCN(CC)S(=O)(=O)c1cccc(-c2n[nH]c(=S)n2/N=C/c2ccc(C(=O)OC)cc2)c1
